IDE inh = inhibitors of human insulin-degrading enzyme in cells. P14735. HEK cells, FAbetaB cleavage, fluorescence polarization. inhibition, % at 5.59 µM. 320,000 tested, 0.41% active. AID 434962;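 active = percent inhibition above the average of all tested compounds plus 3 SD, set per screening campaign, cut at about 16% in these data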;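 also: IDE supplied by intact live HEK cells; FP after avidin binding of uncleaved biotin substrate so inhibition keeps polarization high; 0% = DMSO wells and 100% = 60 µM reference IDE inhibitor Ii1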
CSN inh = inhibitors of human CSN-mediated cullin deneddylation; 360,000 tested, 0.38% active; Purified CSN, SCF-Nedd8-OG deneddylation, fluorescence polarization; inhibition, % at 12.5 µM;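 active = pattern-corrected inhibition above about 35%, with an unprinted fluorescence ratio check between 0.5 and 1.5, limit read from the data, passing the limit was not always enough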;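 also: 0% = enzyme with substrate and 100% = substrate without enzyme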
Target sequence (Q92905 whole entry, looked up, one chain of several): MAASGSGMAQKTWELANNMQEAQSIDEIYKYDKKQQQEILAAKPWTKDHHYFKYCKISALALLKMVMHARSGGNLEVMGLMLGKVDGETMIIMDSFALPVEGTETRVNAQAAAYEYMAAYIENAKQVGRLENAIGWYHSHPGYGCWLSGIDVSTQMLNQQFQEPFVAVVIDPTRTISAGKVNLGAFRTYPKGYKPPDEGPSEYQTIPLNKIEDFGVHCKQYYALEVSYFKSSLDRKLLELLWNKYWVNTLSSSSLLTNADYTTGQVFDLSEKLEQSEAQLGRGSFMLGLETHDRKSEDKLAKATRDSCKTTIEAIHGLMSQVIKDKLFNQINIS
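Assay system: HEK293T-derived human Csn5 enzyme; quantity: 0.24 nM enzyme; medium: Tris/NaCl/DTT buffer, pH 7.5; also added: substrate SCFSkp2-Nedd8OG, 10 nM; doses: 12.5 µM compound; schedule: 90 min reaction at room temperature; signal: FP; read-out: % inhibition of substrate cleavage by Csn5; benchmarks: substrate-only high control, full reaction low control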
IDE cell activ = IDE (human) activation, cell-based; HEK cells, FAbeta-B cleavage, fluorescence polarization; 0% vehicle, 100% cell-free pure enzyme wells; activation, % at 5.96 µM; 340,000 tested, 0.073% active;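 active = activation above the mean of all tested compounds plus 3 SD, set per screening campaign, cut at about 17% in these data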
Rpn11 inh = Rpn11 (human) deubiquitinase inhibition | O00487 | human 26S proteasome, Ub4-pepOG fluorescence polarization; 20S core pre-blocked with epoxomicin | inhibition, % at 20 µM | 360,000 tested, 0.59% active | AID 588493;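 active = inhibition at 20 µM, scaled to each plate's controls, above about 33%, limit read from the data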
Target sequence (O00487 whole entry, looked up): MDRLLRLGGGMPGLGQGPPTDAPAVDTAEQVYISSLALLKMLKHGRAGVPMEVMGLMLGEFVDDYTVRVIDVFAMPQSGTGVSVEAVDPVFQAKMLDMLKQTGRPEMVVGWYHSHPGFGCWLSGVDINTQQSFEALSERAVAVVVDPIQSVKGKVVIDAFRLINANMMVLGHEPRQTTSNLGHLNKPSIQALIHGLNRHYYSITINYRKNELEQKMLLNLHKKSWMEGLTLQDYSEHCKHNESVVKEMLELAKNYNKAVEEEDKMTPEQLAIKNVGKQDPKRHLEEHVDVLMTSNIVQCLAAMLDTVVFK
TPT1 inh = C. albicans TPT1 enzyme inhibition; inhibition, % at 5 µM; 300,000 tested, 0.81% active; recombinant caTPT1, FP RNA substrate dephosphorylation;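 active = inhibition above the mean of all tested compounds plus 3 SD, set per screening campaign, cut at about 24% in these data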;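 also: plate controls were DMSO alone for no effect and ferristatin control at 100 nM for full effect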
HNF4A DNA FP = change in binding of human HNF4 alpha to DNA; P41235; HNF4a-FITC DNA binding, fluorescence polarization, 1 h; activity change, % at 10 µM; 360,000 tested, 0.3% active; AID 1224865; in the data active = activity change above about 30%, passing the limit was not always enough
Rpn11 confirm = Rpn11 inhibition confirmation, single concentration. purified human 26S proteasome, Ub4-pepOG fluorescence polarization; proteasome pretreated with epoxomicin. 1,900 tested, 29% active. inhibition, % at 20 µM. shares compounds with Rpn11 inh
MMP-2 counter = blocks human MMP-2, flagging nonselective RPN11 hits; shares compounds with Rpn11 inh; recombinant MMP-2, FRET peptide cleavage fluorescence; inhibition, % at 20 µM; 1,900 tested, 4% active;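 also: human MMP-2 activated beforehand with APMA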
Thrombin FP = counter-screen for RPN11 inhibitors: inhibition of bovine thrombin. 1,900 tested, 13% active. bovine thrombin cleavage of Ub4-pepOG, fluorescence polarization. AID 602333. shares compounds with Rpn11 inh. inhibition, % at 20 µM;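 active = mean inhibition at least 40% at 20 µM, or signal 3 deviations below plate average, so some actives read negative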;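 also: plate controls were thrombin with DMSO for no effect and buffer wells lacking thrombin for full effect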
Starred values were filed as active, the others as inactive; i = inactive; x = no result shown; + = active, no number. Rows were chosen to be rich in hits. Some 1.7% of all compounds tested hit in one or more screens of this group. Rule as the data show it, unless noted: active = inhibition above about 40%; inactive = the rest.

SMILES | IDE inh | CSN inh | IDE cell activ | Rpn11 inh | TPT1 inh | HNF4A DNA FP | Rpn11 confirm | MMP-2 counter | Thrombin FP
CCc1cccc(CC)c1NC(=O)CN1CC(C)SC1=NC1CCCCC1 (stereo not given) | 0 | -2 | 6 | 61* | -18 | 5 | -13 | -7 | -4
COc1ccc(/C=N/NC(=O)c2cccnc2)cc1COc1ccc([N+](=O)[O-])c(C)c1 | -3 | 2 | x | 5 | -1 | 4 | x | x | x
CCOC(=O)c1sc(Nc2ccc(C)cc2C)nc1C | 0 | 1 | 3 | 36* | 2 | -1 | -8 | 17 | -22
C=CCN1C(=O)/C(=C\c2cccc(OC(=O)c3ccco3)c2)SC1=S | 4 | -3 | 1 | -1 | 3 | 2 | x | x | x
CCOc1cc(/C=C2/N=C(C)C(C(=O)OC)=C2O)ccc1O | 4 | 19 | -5 | 51* | 14 | 8 | 32 | -73 | 20
CC(=O)c1ccc(N2CCN(C(=O)Cc3cccs3)CC2)cc1 | 0 | -5 | 2 | 62* | 1 | 88* | -10 | 50* | -7
O=C(N/N=C/c1ccc(OC(=O)c2ccc3c(c2)OCO3)cc1)c1cncc(Br)c1 | -1 | 5 | 6 | + | 0 | 9 | 5 | 8 | -1
COC(=O)c1sccc1NC(=O)c1ccncc1 | -1 | 0 | 5 | 48* | -8 | -3 | 7 | 15 | 4
O=C1C2C3C=CC(CC3)C2C(=O)N1/N=C/c1ccc(O)cc1 (stereo not given) | 7 | 5 | -3 | -3 | -4 | 2 | x | x | x
CC(C1SC(=S)NC1=O)C1SC(=S)NC1=O (stereo not given) | x | 38* | x | 53* | x | 4 | 42* | 24 | 33
CCCCC(NC(=O)Cc1c(C)c2cc3c(C)c(C)oc3c(C)c2oc1=O)C(=O)O (stereo not given) | 4 | 2 | 2 | -5 | -3 | 1 | x | x | x
COc1cc(OC)cc(C(=O)OCC(=O)NC2CCCCCC2)c1 | 6 | 0 | -2 | 2 | x | 2 | x | x | x
Cc1[nH][nH]c(=O)c1C=Nc1ccc(C(F)(F)F)cc1 | -1 | 2 | 4 | 10 | 0 | -1 | x | x | x
O=C(CN1CCN(c2nc(-c3ccc(Cl)cc3)cs2)CC1)NCc1ccco1 | 15 | 6 | -13 | 51* | 21 | 7 | 44* | 78* | 23
Cc1c(C(=O)NCc2ccccc2C(F)(F)F)sc(=O)n1Cc1ccc(S(=O)(=O)N(C)C)cc1 | x | -3 | x | 1 | x | 5 | x | x | x
Cc1ccc2[nH]c(C(=O)N3CCOCC3)cc2c1 | 3 | -4 | 6 | 5 | -2 | 1 | x | x | x
CN(C)S(=O)(=O)c1cccc(C(=O)N2CCN(Cc3ccccc3)CC2)c1 | -2 | 3 | -1 | 109* | -2 | -32 | -6 | -12 | -8
CC(C)(C)CC(C)(C)SSc1n[nH]c(=S)s1 | x | 9 | -9 | 3 | x | 5 | x | x | x
COc1ccc(C2CC(c3ccccc3)=NN2C(=O)COC(=O)c2cnc(Cl)c(Cl)c2)cc1 (stereo not given) | -1 | 0 | 1 | 3 | -4 | 1 | x | x | x
CC1(C)CC(=O)C=C(Nc2ccc(OCC(F)(F)C(F)F)cc2)C1 | 3 | 4 | -6 | 105* | 0 | 23 | 9 | 15 | 3
Cc1ccc(Cn2ncc3c(N4CCN(c5ccc(C)cc5)CC4)ncnc32)cc1 | 10 | -1 | 3 | 102* | -1 | -32 | -3 | 11 | 4
Cc1c2ccccc2cc[n+]1CCCS(=O)(=O)[O-] | -2 | 2 | -2 | -2 | -2 | -5 | x | x | x
O=C(O)C(Cc1ccccc1)N1C(=O)/C(=C/c2ccccc2)SC1=S (stereo not given) | -3 | 0 | 2 | -5 | -2 | 0 | x | x | x
Cc1ccc(-n2cc(C(=O)c3cc(Cl)ccc3O)cc(C#N)c2=O)cc1 | 5 | -10 | -5 | 39 | 13 | 7 | x | x | x
O=C(Cc1ccc(Cl)cc1)Nc1ccc(NC(=O)c2ccccc2)cc1 | 4 | 9 | 5 | 2 | -2 | 6 | x | x | x
SMILES | IDE inh | CSN inh | IDE cell activ | Rpn11 inh | TPT1 inh | HNF4A DNA FP | Rpn11 confirm | MMP-2 counter | Thrombin FP
CC(C)N1CCc2c(sc(NC(=O)c3nc4ccccc4s3)c2C(N)=O)C1 | 13 | 17 | 3 | 61* | 19 | 18 | 22 | 5 | 10
COc1ccc(/C=C2\N=C(C(C)(C)C)OC2=O)c(OC)c1 | -1 | -1 | 12 | 0 | 1 | -1 | x | x | x
CCN1C(=O)c2cccc3c(NC(=O)c4ccc(S(=O)(=O)N5CCOCC5)cc4)ccc1c23 | 2 | 6 | 3 | 75* | 5 | -7 | 5 | -16 | -1
Cc1ccc(C(=O)Nc2ccc(C(=O)N/N=C/c3cccnc3)cc2)cc1 | 6 | 8 | 4 | 57* | 3 | -4 | 49* | i | -36
CC(=O)N1CCN(c2ccc(NC(=O)c3cccc(OCc4ccccc4)c3)cc2)CC1 | 9 | -4 | -2 | 82* | -6 | 4 | -6 | -11 | -13
CC(=O)NN1C(=O)/C(=C\c2ccc(C)cc2)SC1=S | -1 | -1 | -4 | -1 | -1 | 3 | x | x | x
CC(C)(C)Nc1cccccc1=O | 4 | 2 | 9 | 103* | -4 | 9 | 3 | -14 | -1
Cc1ccc(CNC(=O)Cn2nnc(C(=O)Nc3cccc(C)c3C)c2N)cc1 | -3 | 4 | 6 | 6 | 0 | 1 | x | x | x
C/C(=N\NC(=O)c1ccncc1)c1ccc(N2CCOCC2)cc1 | -3 | 4 | 4 | -6 | x | 1 | x | x | x
Cc1ccccc1-c1cnc(C(O)c2c(C)cccc2C)[nH]1 (stereo not given) | x | 0 | x | -5 | x | 0 | x | x | x
Cc1ccc(/C=C2\SC(=S)N(CCC(=O)NNC(=O)c3ccncc3)C2=O)cc1 | 2 | 6 | x | 44* | 6 | 14 | 10 | -28 | 12
